Experiment [1] deals with Ribosomal protein S6 kinase beta-1 (Homo sapiens) (UniProt P23443). Kind of experiment: Inhibition of p70S6K at 10 uM by HTRF assay relative to control. The procedure, abridged:
(§1)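 HTRF kinase assay, one panel of kinases. Inhibitor stock 50 µM in 100% DMSO; tested at 10 µM. ATP and substrate at final levels near Km. Final buffer: 50 mM Hepes/NaOH pH 7.4, 40 µM Na3VO4, 0.005% Tween-20, 1 mM DTT, MnCl2 or MgCl2 at kinase-dependent levels. Started by adding ATP/substrate. Reaction run at room temperature, time varied by kinase. Detection mix in 50 mM Hepes pH 7.4, 0.1% BSA, 150 mM KF, incubated ≥1 h at room temperature. Activity expressed as % of uninhibited control; n=2.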
(In general: Time-resolved FRET reads energy transfer from a long-lived donor to a nearby acceptor.)

Experiment [2] deals with Cyclin-dependent kinase 1 (Homo sapiens) (UniProt P06493). Kind of experiment: Inhibition of CDK1 at 10 uM by HTRF assay relative to control. The procedure, abridged:
as §1

Experiment [3] deals with Protein kinase C alpha type (Homo sapiens) (UniProt P17252). Kind of experiment: Inhibition of PKCalpha at 10 uM by HTRF assay relative to control. The procedure, abridged: as §1
Experiment [4] concerns the target High affinity nerve growth factor receptor (Homo sapiens) (UniProt P04629). Kind of experiment: Inhibition of TrkA at 10 uM by HTRF assay relative to control. A digest of the protocol:
as §1

Experiment [5] addresses Mitogen-activated protein kinase 8 (Homo sapiens) (UniProt P45983). Kind of experiment: Inhibition of JNK1 at 10 uM by HTRF assay relative to control. The procedure, abridged:
as §1

Experiment [6] addresses MAP kinase-activated protein kinase 2 (Homo sapiens) (UniProt P49137). Kind of experiment: Inhibition of MAPKAPK2 at 10 uM by HTRF assay relative to control. A digest of the protocol: as §1
The target of experiment [7] is Platelet-derived growth factor receptor beta (Homo sapiens) (UniProt P09619). Description: Inhibition of PDGFRbeta at 10 uM by HTRF assay relative to control. The procedure, abridged:
as §1

For experiment [8], the target named is Tyrosine-protein kinase Lck (Homo sapiens) (UniProt P06239). Description: Inhibition of Lck at 10 uM by HTRF assay relative to control. The procedure, abridged: as §1
For experiment [9], the target named is T1, Serine/threonine-protein kinase Chk1 (Homo sapiens) (UniProt O14757).
T1 sequence (whole entry): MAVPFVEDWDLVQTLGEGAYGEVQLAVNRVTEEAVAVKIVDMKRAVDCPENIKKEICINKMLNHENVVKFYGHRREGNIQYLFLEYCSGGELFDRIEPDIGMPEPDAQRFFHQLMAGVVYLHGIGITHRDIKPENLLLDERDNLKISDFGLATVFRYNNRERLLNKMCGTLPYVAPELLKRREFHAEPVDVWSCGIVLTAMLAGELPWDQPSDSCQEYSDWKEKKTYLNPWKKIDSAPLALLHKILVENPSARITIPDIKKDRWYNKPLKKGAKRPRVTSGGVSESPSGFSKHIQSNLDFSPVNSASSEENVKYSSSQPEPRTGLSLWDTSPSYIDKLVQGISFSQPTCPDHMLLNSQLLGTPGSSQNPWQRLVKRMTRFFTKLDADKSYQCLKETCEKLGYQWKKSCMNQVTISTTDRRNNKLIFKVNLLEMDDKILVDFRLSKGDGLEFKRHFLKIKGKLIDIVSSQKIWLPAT
Kind of experiment: Inhibition of CHK1 at 10 uM by HTRF assay relative to control. The procedure, abridged: as §1

Experiment [10] concerns the target T2, Inhibitor of nuclear factor kappa-B kinase subunit beta (Homo sapiens) (UniProt O14920).
T2 sequence (whole entry): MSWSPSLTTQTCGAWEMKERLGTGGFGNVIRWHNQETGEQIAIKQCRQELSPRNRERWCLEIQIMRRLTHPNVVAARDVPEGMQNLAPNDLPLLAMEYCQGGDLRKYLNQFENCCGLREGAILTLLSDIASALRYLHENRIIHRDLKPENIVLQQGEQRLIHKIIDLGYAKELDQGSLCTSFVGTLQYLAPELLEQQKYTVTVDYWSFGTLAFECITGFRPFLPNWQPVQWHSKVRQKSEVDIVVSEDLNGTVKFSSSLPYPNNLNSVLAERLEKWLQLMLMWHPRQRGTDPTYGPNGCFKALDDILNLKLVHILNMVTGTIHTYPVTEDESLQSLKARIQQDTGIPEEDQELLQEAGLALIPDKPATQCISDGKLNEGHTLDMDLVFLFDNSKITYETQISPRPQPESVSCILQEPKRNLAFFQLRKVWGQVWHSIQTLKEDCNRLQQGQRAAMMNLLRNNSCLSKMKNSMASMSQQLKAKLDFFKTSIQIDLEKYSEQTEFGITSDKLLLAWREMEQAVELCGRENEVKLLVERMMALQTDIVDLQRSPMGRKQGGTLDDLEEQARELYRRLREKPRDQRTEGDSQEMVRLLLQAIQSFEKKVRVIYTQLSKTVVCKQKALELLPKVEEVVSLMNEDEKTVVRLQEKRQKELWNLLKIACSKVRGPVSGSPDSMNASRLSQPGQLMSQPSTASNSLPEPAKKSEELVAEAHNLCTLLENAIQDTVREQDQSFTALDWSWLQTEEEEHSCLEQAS
Description: Inhibition of IKK-beta at 10 uM by HTRF assay relative to control. A digest of the protocol: as §1

Experiment [11] has as its target Calcium/calmodulin-dependent protein kinase type II subunit alpha (Homo sapiens) (UniProt Q9UQM7). Kind of experiment: Inhibition of CaMK2alpha at 10 uM by HTRF assay relative to control. The procedure, abridged: as §1
The target in experiment [12] is Insulin-like growth factor 1 receptor (Homo sapiens) (UniProt P08069). Kind of experiment: Inhibition of IGF1R at 10 uM by HTRF assay relative to control. The procedure, abridged:
as §1

The target of experiment [13] is Serine/threonine-protein kinase Chk2 (Homo sapiens) (UniProt O96017). Kind of experiment: Inhibition of CHK2 at 10 uM by HTRF assay relative to control. A digest of the protocol: as §1
The target in experiment [14] is 3-phosphoinositide-dependent protein kinase 1 (Homo sapiens) (UniProt O15530). Kind of experiment: Inhibition of PDK1 at 10 uM by HTRF assay relative to control.
In experiment [15] the target is Protein kinase C gamma type (Homo sapiens) (UniProt P05129). Kind of experiment: Inhibition of PKCgamma at 10 uM by HTRF assay relative to control. A digest of the protocol: as §1
The target in experiment [16] is Rho-associated protein kinase 2 (Homo sapiens) (UniProt O75116). Description: Inhibition of ROCK2 at 10 uM by HTRF assay relative to control. The procedure, abridged:
as §1

Experiment [17] concerns the target Tyrosine-protein kinase Fes/Fps (Homo sapiens) (UniProt P07332). Description: Inhibition of FES at 10 uM by HTRF assay relative to control. The procedure, abridged:
as §1

The target in experiment [18] is Ribosomal protein S6 kinase alpha-3 (Homo sapiens) (UniProt P51812). Kind of experiment: Inhibition of RSK2 at 10 uM by HTRF assay relative to control. A digest of the protocol: as §1
Experiment [19] addresses Fibroblast growth factor receptor 1 (Homo sapiens) (UniProt P11362). Description: Inhibition of FGFR1 at 10 uM by HTRF assay relative to control. A digest of the protocol:
as §1

Experiment [20] is described as follows: Inhibition of AMPKalpha at 10 uM by HTRF assay relative to control. A digest of the protocol: as §1

Broadly, the inhibition is the relative decrease from the control value, in per cent.

Sequence of 3-phosphoinositide-dependent protein kinase 1 (Homo sapiens) (O15530 whole entry, looked up): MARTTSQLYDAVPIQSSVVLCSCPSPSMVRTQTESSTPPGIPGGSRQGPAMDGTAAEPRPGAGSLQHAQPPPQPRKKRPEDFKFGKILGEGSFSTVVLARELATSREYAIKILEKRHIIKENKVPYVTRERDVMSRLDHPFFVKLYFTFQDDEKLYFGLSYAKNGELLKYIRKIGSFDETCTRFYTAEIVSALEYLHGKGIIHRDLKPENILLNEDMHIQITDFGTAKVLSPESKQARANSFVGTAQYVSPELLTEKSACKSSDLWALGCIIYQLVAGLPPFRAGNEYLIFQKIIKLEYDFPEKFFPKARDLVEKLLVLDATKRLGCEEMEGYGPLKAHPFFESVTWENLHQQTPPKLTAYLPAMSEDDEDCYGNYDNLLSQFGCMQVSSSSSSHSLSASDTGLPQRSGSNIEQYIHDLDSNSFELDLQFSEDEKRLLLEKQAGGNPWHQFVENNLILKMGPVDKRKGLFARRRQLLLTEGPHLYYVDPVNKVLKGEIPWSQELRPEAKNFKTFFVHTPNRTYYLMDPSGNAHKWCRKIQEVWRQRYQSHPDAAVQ
Sequence of Calcium/calmodulin-dependent protein kinase type II subunit alpha (Homo sapiens) (Q9UQM7 whole entry): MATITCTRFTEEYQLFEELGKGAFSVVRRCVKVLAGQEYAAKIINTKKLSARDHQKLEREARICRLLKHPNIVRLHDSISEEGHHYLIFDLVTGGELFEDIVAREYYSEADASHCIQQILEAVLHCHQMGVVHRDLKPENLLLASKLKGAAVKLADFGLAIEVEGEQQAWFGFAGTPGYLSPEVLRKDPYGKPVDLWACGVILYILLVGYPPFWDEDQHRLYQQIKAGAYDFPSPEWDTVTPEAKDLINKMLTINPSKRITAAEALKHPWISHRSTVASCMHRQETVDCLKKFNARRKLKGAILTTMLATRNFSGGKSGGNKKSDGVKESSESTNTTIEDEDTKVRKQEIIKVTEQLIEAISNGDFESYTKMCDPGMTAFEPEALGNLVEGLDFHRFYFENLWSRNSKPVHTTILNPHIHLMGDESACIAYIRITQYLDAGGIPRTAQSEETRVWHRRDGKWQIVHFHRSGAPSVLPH
Sequence of Rho-associated protein kinase 2 (Homo sapiens) (O75116 whole entry, looked up): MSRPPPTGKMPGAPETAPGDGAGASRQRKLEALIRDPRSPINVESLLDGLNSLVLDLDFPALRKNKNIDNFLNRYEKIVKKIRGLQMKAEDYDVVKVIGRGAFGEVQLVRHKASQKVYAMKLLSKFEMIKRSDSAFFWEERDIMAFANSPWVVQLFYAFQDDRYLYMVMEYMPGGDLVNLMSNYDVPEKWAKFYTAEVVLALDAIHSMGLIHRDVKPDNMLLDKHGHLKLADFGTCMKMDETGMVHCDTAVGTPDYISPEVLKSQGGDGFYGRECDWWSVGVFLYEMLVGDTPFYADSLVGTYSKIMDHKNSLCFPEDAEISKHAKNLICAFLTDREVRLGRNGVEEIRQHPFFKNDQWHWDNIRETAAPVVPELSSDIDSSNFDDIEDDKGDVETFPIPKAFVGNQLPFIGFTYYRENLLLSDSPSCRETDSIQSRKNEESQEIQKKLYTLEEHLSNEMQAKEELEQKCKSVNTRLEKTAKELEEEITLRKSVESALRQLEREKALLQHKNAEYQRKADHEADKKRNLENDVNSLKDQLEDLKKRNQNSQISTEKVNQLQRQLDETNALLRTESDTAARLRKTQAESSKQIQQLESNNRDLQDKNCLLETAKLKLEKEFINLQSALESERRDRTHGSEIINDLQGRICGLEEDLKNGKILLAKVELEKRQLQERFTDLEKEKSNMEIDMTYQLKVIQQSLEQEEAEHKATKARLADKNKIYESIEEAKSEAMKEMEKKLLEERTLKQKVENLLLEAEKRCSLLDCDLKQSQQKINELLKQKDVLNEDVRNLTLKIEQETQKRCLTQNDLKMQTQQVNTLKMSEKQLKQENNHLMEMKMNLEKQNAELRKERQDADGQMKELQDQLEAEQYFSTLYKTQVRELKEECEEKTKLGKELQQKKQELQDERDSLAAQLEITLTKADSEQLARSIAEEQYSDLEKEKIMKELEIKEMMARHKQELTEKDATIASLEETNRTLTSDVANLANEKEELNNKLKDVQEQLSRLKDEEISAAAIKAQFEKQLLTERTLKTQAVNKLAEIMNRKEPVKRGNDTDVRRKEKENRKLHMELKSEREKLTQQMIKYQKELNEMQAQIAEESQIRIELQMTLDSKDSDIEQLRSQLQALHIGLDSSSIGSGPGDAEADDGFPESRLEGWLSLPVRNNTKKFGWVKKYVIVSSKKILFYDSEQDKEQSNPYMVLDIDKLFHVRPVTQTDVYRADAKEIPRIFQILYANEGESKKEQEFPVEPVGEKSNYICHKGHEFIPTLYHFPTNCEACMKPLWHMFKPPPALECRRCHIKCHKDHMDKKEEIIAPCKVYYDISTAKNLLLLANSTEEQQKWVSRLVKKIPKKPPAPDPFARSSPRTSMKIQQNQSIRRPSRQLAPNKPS
Sequence of High affinity nerve growth factor receptor (Homo sapiens) (P04629 33-796 limits assumed): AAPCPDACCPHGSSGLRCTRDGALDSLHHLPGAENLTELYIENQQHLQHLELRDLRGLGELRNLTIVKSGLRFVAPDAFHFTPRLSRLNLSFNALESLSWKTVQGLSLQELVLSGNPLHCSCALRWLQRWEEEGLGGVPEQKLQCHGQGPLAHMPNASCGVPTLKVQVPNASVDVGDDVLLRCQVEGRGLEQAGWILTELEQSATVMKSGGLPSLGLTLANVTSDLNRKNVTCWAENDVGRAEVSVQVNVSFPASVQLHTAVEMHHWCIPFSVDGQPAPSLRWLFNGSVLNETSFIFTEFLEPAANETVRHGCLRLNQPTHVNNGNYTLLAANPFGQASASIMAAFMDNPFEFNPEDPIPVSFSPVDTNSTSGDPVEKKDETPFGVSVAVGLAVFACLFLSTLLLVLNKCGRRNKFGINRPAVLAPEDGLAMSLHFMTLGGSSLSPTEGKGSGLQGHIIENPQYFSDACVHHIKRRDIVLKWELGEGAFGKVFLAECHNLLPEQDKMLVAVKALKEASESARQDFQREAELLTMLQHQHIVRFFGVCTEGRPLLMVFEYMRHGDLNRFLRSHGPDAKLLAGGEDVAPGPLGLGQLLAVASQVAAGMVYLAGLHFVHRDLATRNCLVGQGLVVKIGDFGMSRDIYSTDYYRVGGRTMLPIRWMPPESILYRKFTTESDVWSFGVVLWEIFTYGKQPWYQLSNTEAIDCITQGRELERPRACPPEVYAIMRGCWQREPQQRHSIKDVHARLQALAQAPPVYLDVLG
Sequence of Fibroblast growth factor receptor 1 (Homo sapiens) (P11362 22-822 limits assumed): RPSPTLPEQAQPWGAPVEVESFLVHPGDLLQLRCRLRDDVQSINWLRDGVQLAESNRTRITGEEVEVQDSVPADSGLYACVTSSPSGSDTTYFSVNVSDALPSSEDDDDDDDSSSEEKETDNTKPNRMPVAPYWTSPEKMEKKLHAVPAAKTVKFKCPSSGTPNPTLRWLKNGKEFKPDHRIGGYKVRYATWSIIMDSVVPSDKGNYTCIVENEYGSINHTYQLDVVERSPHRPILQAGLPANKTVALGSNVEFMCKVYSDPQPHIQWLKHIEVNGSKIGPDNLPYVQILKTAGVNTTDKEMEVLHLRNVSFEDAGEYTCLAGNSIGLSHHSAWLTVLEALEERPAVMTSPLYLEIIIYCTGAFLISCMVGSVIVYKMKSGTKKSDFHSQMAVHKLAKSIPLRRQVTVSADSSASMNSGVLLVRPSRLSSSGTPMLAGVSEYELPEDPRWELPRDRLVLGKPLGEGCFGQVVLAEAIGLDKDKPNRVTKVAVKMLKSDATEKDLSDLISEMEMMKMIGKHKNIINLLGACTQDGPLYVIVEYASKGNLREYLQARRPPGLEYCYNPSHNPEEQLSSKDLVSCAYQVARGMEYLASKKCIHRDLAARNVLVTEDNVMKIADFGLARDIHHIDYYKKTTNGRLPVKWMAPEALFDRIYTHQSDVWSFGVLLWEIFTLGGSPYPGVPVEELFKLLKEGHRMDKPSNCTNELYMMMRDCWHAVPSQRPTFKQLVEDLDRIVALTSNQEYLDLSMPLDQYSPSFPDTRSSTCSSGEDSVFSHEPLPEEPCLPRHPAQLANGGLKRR
Sequence of Ribosomal protein S6 kinase beta-1 (Homo sapiens) (P23443 whole entry, looked up): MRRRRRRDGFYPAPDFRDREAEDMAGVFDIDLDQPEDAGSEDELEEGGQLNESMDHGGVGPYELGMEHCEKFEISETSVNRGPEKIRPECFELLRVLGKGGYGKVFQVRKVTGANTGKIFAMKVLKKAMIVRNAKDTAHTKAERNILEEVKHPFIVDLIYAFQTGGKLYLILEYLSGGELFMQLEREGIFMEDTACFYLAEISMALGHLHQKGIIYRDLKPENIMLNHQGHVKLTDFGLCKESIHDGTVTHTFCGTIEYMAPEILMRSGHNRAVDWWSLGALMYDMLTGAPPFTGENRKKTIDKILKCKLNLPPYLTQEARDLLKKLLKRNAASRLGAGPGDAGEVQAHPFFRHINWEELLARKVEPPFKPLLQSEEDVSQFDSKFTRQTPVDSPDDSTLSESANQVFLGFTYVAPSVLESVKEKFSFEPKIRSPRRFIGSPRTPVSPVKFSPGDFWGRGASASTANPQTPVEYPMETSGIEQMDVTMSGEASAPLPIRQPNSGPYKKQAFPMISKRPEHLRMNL
Sequence of Serine/threonine-protein kinase Chk2 (Homo sapiens) (O96017 whole entry): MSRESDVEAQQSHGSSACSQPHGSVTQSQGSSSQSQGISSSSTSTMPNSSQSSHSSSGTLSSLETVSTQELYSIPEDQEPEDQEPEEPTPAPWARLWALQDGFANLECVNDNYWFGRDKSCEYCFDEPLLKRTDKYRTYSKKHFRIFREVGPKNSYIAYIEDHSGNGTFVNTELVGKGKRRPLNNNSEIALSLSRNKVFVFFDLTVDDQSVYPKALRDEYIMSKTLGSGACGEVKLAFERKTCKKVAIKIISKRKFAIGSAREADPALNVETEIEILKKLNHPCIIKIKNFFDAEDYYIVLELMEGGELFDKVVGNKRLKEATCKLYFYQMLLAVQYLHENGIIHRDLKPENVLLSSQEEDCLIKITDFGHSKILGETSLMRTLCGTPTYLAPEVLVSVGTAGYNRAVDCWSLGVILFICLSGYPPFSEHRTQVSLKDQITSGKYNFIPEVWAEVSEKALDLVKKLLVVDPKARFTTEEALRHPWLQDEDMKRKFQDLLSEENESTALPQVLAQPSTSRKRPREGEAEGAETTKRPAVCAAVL

Turning to `CN(C)c1ccc(C(=O)N2CCN(c3ncnc4c3CN(Cc3ccccc3)CC4)CC2)c2ccccc12`, the inhibition came out at 3% in [1]; 0% in experiment [2]; 0% in experiment [3]; 7% in experiment [4]; 6% in experiment [5]; 3% in experiment [6]. Further, the inhibition stood at 4% in experiment [7]; 0% in experiment [8]; 4% in experiment [9]; 1% in [10]; 0% in [11]; 0% in experiment [12]. Also, the inhibition in experiment [13] is 6%; in experiment [14], 0%; in [15], 4%; in experiment [16], 0%; in experiment [17], 2%; in experiment [18] it was 0%. Moreover, the figures for the inhibition in experiment [19] and in experiment [20] were 19% and 0%, respectively.
On to `Nc1nc(Nc2ccccc2)cc(N2CCC(C(=O)NCCc3ccccn3)CC2)n1`, for which the inhibition was 5% in experiment [1]; 0% in experiment [2]; 0% in experiment [3]; 5% in [4]; 0% in [5]; 0% in experiment [6]. Besides, the inhibition in [7] stood at 0%; in experiment [8], 0%; in experiment [9], 0%; in [10] it was 1%; in experiment [11], 0%; in experiment [12], 0%. Moreover, the inhibition in experiment [13] came out at 0%; in experiment [14] it was 0%; in [15] it was 5%; in experiment [16], 0%; in [17], 0%; in experiment [18] it was 0%. In addition, the inhibition in experiment [19] and in experiment [20] was 0% throughout.
As to `O=C(CN1CCN(c2ncnc3c2CN(Cc2ccccc2)CC3)CC1)Nc1cc(F)ccc1F`, the inhibition in experiment [1] worked out at 8%; in experiment [2] it was 0%; in [3], 4%; in [4], 10%; in [5], 0%; in [6], 0%. Besides, the inhibition in [7] came out at 5%; in experiment [8], 0%; in experiment [9], 0%; in [10], 0%; in experiment [11], 0%; in [12], 0%. In addition, the inhibition worked out at 5% in experiment [13]; 0% in [14]; 0% in experiment [15]; 0% in experiment [16]; 11% in [17]; 0% in experiment [18]. Also, the inhibition in experiment [19] and in [20] was 0% each time.
In the case of `O=C(NCCc1ccc(O)cc1)c1cccc(Nc2nccc(Nc3ccc4ncsc4c3)n2)c1`, the inhibition in [1] worked out at 0%; in [2], 0%; in experiment [3], 0%; in [4], 27%; in experiment [5], 55%; in [6], 2%. Further, the inhibition in [7] amounted to 89%; in experiment [8], 1%; in experiment [9], 0%; in [10] it was 11%; in experiment [11] it was 0%; in experiment [12] it was 2%. Further, the inhibition in [13] turned out to be 0%; in experiment [14], 0%; in [15], 16%; in [16], 11%; in experiment [17], 45%; in experiment [18], 3%. The inhibition in experiment [19] came out at 52%; in [20] it was 8%.
Take `Cc1cccc(N(C)c2cc(Nc3cccc(C(=O)N4CCCC5CCCCC54)c3)ncn2)c1` (stereo not given): the inhibition is 12% in experiment [1]; 0% in experiment [2]; 0% in [3]; 12% in [4]; 2% in experiment [5]; 0% in experiment [6]. Moreover, the inhibition in experiment [7] was determined as 5%; in experiment [8] it was 0%; in experiment [9] it was 2%; in experiment [10] it was 7%; in [11] it was 0%; in experiment [12], 0%. The inhibition stood at 2% in [13]; 0% in [14]; 5% in experiment [15]; 0% in [16]; 7% in [17]; 0% in experiment [18]. Besides, the inhibition was determined as 0% in experiment [19] and 1% in experiment [20].
As for `COc1ccc(-c2noc(CN3CCN(c4cc(Nc5cccc(O)c5)ncn4)CC3)n2)cc1`, the inhibition stood at 12% in [1]; 0% in experiment [2]; 0% in [3]; 7% in experiment [4]; 0% in experiment [5]; 0% in [6]. Moreover, the inhibition turned out to be 6% in [7]; 0% in experiment [8]; 2% in experiment [9]; 2% in experiment [10]; 0% in [11]; 0% in [12]. Further, the inhibition was 0% in experiment [13]; 4% in experiment [14]; 5% in experiment [15]; 0% in [16]; 7% in experiment [17]; 0% in [18]. Moreover, the inhibition in experiment [19] was found to be 0%; in [20] it was 4%.
In the case of `Cc1cccc(Oc2ccnc(N3CCC[C@H]3C(=O)NCc3cccnc3)n2)c1`, the inhibition is 16% in experiment [1]; 0% in experiment [2]; 0% in [3]; 4% in [4]; 6% in experiment [5]; 0% in experiment [6]. Besides, the inhibition in experiment [7] came out at 11%; in experiment [8], 0%; in [9], 0%; in experiment [10], 0%; in experiment [11] it was 0%; in experiment [12], 0%. For the same compound, the inhibition amounted to 4% in [13]; 0% in [14]; 6% in experiment [15]; 0% in [16]; 5% in experiment [17]; 0% in experiment [18]. Besides, the inhibition in [19] and in experiment [20] was 0% in each case.
`Cc1cccc(Nc2cc(Nc3cccc(C(=O)N(CC(C)O)CC(C)O)c3)ncn2)c1` (stereo not given): the inhibition in experiment [1] was 14%; in experiment [2], 0%; in [3], 1%; in experiment [4], 11%; in [5] it was 7%; in experiment [6], 0%. Further, the inhibition came out at 32% in experiment [7]; 26% in experiment [8]; 3% in experiment [9]; 7% in [10]; 0% in [11]; 0% in [12]. Moreover, the inhibition in experiment [13] amounted to 1%; in experiment [14], 2%; in experiment [15], 1%; in experiment [16], 2%; in experiment [17], 20%; in experiment [18], 0%. Further, the results for the inhibition in [19] and in experiment [20] were 59% and 6%, respectively.
